The source of these data is ChEMBL document CHEMBL1155331, “Synthesis and SAR of a novel positive allosteric modulator (PAM) of the metabotropic glutamate receptor 4 (mGluR4)” (Bioorg Med Chem Lett, 2009).

The target of test [1] is T1, Metabotropic glutamate receptor 4 (Homo sapiens, UniProt Q14833). Kind of test: Allosteric modulator activity at human mGlu4 receptor expressed in CHO cells coexpressing Gqi5 assessed as effect on calcium flux in relative to glutamate. It is filed as functional, cell-based. The procedure, abridged: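 hmGluR4/Gqi5 stably transfected CHO cells, 30,000/well, grown overnight at 37 °C, 5% CO2; loaded with 1 μM Fluo-4 AM for 45 min at 37 °C in HBSS/20 mM HEPES/2.5 mM probenecid. Baseline fluorescence read (ex 470, em 540 nm); compound preincubated ~2.5 min, then glutamate EC20, then EC80 2 min later. Ca2+ flux read; 10-point 1:3 concentration-response curves.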
(Calcium assays in cells follow changes in intracellular calcium, usually with a dye or a luminescent sensor.)

The target of test [2] is T1, Metabotropic glutamate receptor 4. Kind of test: Allosteric modulator activity at human mGlu4 receptor expressed in CHO cells coexpressing Gqi5 assessed as effect on calcium flux. In kind it is functional, cell-based.

T1 sequence (Q14833 whole entry): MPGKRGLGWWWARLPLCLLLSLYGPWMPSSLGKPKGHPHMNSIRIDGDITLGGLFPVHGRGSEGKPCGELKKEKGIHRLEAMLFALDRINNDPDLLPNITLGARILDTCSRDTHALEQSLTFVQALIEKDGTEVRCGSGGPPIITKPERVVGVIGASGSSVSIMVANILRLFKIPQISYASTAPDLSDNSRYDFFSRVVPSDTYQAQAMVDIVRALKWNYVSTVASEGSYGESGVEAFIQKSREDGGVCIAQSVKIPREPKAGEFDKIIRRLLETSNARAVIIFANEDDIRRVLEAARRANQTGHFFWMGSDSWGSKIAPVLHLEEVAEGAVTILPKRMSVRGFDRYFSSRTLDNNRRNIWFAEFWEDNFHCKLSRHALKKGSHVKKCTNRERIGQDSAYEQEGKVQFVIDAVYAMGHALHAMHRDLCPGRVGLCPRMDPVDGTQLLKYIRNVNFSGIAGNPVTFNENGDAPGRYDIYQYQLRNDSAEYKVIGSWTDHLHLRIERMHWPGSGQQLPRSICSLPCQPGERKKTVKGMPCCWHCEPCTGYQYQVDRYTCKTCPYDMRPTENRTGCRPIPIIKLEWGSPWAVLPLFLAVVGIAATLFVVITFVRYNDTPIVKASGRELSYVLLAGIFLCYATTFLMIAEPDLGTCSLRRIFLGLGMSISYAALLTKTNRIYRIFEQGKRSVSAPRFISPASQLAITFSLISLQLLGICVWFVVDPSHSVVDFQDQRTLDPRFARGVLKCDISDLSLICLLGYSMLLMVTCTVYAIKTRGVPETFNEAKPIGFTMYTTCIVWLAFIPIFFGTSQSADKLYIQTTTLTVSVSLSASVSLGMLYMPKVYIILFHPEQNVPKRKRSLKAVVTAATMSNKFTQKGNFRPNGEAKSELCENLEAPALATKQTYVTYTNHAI

For the molecule `NC(=O)[C@@H]1CC=CC[C@@H]1C(=O)Nc1cc(Cl)cc(Cl)c1`, the Emax – broadly, the maximal effect, on the per cent scale that the assay sets – in test [1] turned out to be 94%. The EC50 – broadly, the concentration giving half of the maximal effect – in test [2] (read-out: EC50) stood at 3.1 µM. For `O=C(O)C1CCCN(C(=O)Nc2cc(Cl)cc(Cl)c2)C1` (stereo not given), the EC50 entry in test [2] (cho) was “Not Active”.

Regarding `O=C(Nc1cc(Cl)cc(Cl)c1)[C@H]1CCCC[C@H]1C(=O)NC1CCCC1`, the EC50 result in test [2] (cho) is reported as “Not Active”. As for `O=C(Nc1cc(F)cc(Cl)c1)[C@H]1CCCC[C@H]1C(=O)O`, the Emax in test [1] was determined as 138%. Also, the EC50 in test [2] (read-out: EC50) was determined as 2 µM. Consider `CC1=CC[C@H](C(=O)Nc2cc(Cl)cc(Cl)c2)[C@H](C(=O)O)C1`, for which the EC50 entry in test [2] (cho) is “Not Active”.

As to `O=C(Nc1cc(F)cc(F)c1)[C@H]1CCCC[C@H]1C(=O)O`, the EC50 entry in test [2] (cho) is “Not Active”. Regarding `Cc1nc(NC(=O)[C@H]2CCCC[C@H]2C(=O)O)nn1C`, the EC50 result in test [2] (cho) is listed as “Not Active”. In the case of `CCCNC(=O)[C@@H]1CCCC[C@@H]1C(=O)Nc1cc(Cl)cc(Cl)c1`, in test [1], the Emax stood at 57%. Moreover, the EC50 in test [2] (read-out: EC50) was determined as 9.6 µM. `N#C[C@@H]1CCCC[C@@H]1C(=O)Nc1cc(Cl)cc(Cl)c1`: the Emax in test [1] is 55%. For the same molecule, the EC50 in test [2] (read-out: EC50) is 2 µM.

With `O=C(NN1CCOCC1)[C@H]1CCCC[C@H]1C(=O)O`, the EC50 entry in test [2] (cho) was “Not Active”. Same read-out and setting: to `O=C(Nc1cc(Cl)cc(Cl)c1)[C@@H]1[C@H](C(=O)O)[C@H]2C=C[C@@H]1C2` belongs “Not Active”; to `O=C(Nc1ccc(F)c(F)c1)[C@H]1CCCC[C@H]1C(=O)O`, “Not Active”; to `CC1(C)[C@H](C(=O)Nc2cc(Cl)cc(Cl)c2)[C@@H]1C(=O)O`, “Not Active”. The same measure, in the same setting: to `Cc1cc(C)cc(NC(=O)[C@H]2CCCC[C@H]2C(=O)O)c1` belongs “Not Active”. On the same count and under the same terms, to `O=C(Nc1cc(Cl)cc(Cl)c1)[C@H]1CCCC[C@H]1c1nsc(=O)[nH]1` belongs “Not Active”; to `O=C(Nc1cc(Cl)cc(Cl)c1)[C@@H]1[C@H](C(=O)O)[C@@H]2C=C[C@H]1C2`, “Not Active”. As to `O=C(Nc1cccc(Br)c1)[C@H]1CCCC[C@H]1C(=O)O`, the EC50 entry in test [2] (cho) is recorded as “Not Active”.

In the case of `O=C(Nc1cc(Cl)cc(Cl)c1)[C@H]1CCC[C@H]1C(=O)O`, in test [2] (cho), the EC50 result is “Not Active”.

Regarding `O=C(O)CCC(=O)Nc1cc(Cl)cc(Cl)c1`, in test [2] (cho), the EC50 entry was “Not Active”. Turning to `O=C(NCc1ccccc1)[C@H]1CCCC[C@H]1C(=O)O`, in test [2] (cho), the EC50 result is reported as “Not Active”.

For the molecule `CN(C)C(=O)[C@@H]1CCCC[C@@H]1C(=O)Nc1cc(Cl)cc(Cl)c1`, in test [2] (cho), the EC50 entry is reported as “Not Active”.

For `O=C(Nc1cc(Cl)cc(Cl)c1)[C@H]1CC=CC[C@H]1C(=O)O`, the Emax in test [1] came to 150%. In test [2] (read-out: EC50), the concentration giving a half-maximal response (EC50) was found to be 2.7 µM.

Consider `O=C(O)[C@@H]1CCC[C@H](C(=O)Nc2cc(Cl)cc(Cl)c2)C1`, for which, in test [2] (cho), the EC50 result is “Not Active”. Still for that read-out and setting: to `O=C(Nc1cc(Cl)cc(Cl)c1)[C@H]1CC[C@H]1C(=O)O` (single isomer, unassigned) belongs “Not Active”. For `NC(=O)[C@@H]1CCCC[C@@H]1C(=O)Nc1cc(Cl)cc(Cl)c1`, the Emax in test [1] was determined as 104%. The EC50 in test [2] (read-out: EC50) is 0.95 µM. `O=C(Nc1ccccn1)[C@H]1CCCC[C@H]1C(=O)O`: the EC50 entry in test [2] (cho) is “Not Active”.

Regarding `O=C(Nc1cc(Cl)cc(Cl)c1)[C@H]1CCCC[C@H]1C(=O)N1CCOCC1`, the 50% effective concentration (EC50) result in test [2] (cho) was “Not Active”. On the same count and under the same terms, to `O=C(Nc1cc(C(F)(F)F)cc(C(F)(F)F)c1)[C@H]1CCCC[C@H]1C(=O)O` belongs “Not Active”. The same measure, in the same setting: to `O=C(NC1CCC1)[C@H]1CCCC[C@H]1C(=O)O` belongs “Not Active”; to `O=C(Nc1cc(Cl)cc(Cl)c1)[C@H]1CCCC[C@H]1C(=O)NC1CC1`, “Not Active”. On the same count and under the same terms, to `Cc1ccc(NC(=O)[C@H]2CCCC[C@H]2C(=O)O)cc1C` belongs “Not Active”. Turning to `O=C(Nc1cc(Cl)cc(Cl)c1)[C@H]1CCCC[C@H]1C(=O)NCC1CC1`, the maximal response (Emax) in test [1] turned out to be 80%. Further, in test [2] (read-out: EC50), the EC50 turned out to be 10 µM. Taken in the same sequence, the figures for `O=C(Nc1cc(Cl)cc(Cl)c1)[C@H]1CCCC[C@H]1c1nnn[nH]1` were 152% and greater than 10 µM. Taken in the same sequence, the figures for `O=C(Nc1ccccc1)[C@H]1CCCC[C@H]1C(=O)O` were 39% and greater than 10 µM.

`O=C1[C@H]2CCCC[C@H]2C(=O)N1c1cc(Cl)cc(Cl)c1`: the Emax in test [1] was determined as 152%. In test [2] (read-out: EC50), the EC50 turned out to be 3.3 µM.

Consider `O=C(Nc1cc(Cl)cc(Cl)c1)[C@H]1CCCC[C@H]1C(=O)O` (relative stereo), for which the Emax in test [1] stood at 127%. In test [2] (read-out: EC50), the EC50 stood at 0.74 µM. The matching figures for `CNC(=O)[C@@H]1CCCC[C@@H]1C(=O)Nc1cc(Cl)cc(Cl)c1`: 106% and 10 µM. With `O=C(NC1CCCCC1)[C@H]1CCCC[C@H]1C(=O)O`, the EC50 result in test [2] (cho) was “Not Active”.
